Results of several laboratories.
Lines come from different studies, so protocols differ.
BTK: Tyrosine-protein kinase BTK (BTK, Homo sapiens, UniProt Q06187)
CYP2E1: Cytochrome P450 2E1 (CYP2E1, Homo sapiens, UniProt P05181)
Kir1 channel protein: Kir1 channel protein (Aedes aegypti, UniProt L0EQS9)
MMP14: Matrix metalloproteinase-14 (MMP14, Homo sapiens, UniProt P50281)

COc1ccc(F)cc1C(=O)NCc1ccc(-c2nn([C@@H](C)C(F)(F)F)c(N)c2C(N)=O)cc1
IC50 (BTK; phosphorylation in cells, inhibitor): 0.0039 µM

O=C(Oc1nsnc1N1CCOCC1)N1CCCCC1
IC50 (Monoacylglycerol lipase ABHD6 (ABHD6, Homo sapiens, UniProt Q9BV23); enzyme activity, inhibitor, fluorescence; lysate): 0.085 µM

C=CC(=O)Nc1cc(Nc2nccc(Nc3cc(Cl)c(F)cc3C(C)(C)O)n2)c(OC)cc1N1CC[C@@H](N(C)C)C1
IC50 (CYP2E1; enzyme activity, inhibitor; human, liver microsomes): > 30 µM

O=C(O)c1cc2ccccc2c(Cc2c(O)c(C(=O)O)cc3ccccc23)c1O
IC50 (DNA polymerase eta (POLH, Homo sapiens, UniProt Q9Y253); enzyme activity, inhibitor): 79 µM

CN1CCN(c2ccc(Nc3ncc4cc(C#N)c(=O)n(C5CCCC5)c4n3)cc2)CC1
IC50 (BTK; enzyme activity, inhibitor): 0.421 µM

Cc1cnc(-c2ccc(-c3ccc(NC(=O)Nc4c(F)cc(F)cc4F)cc3F)c3c2C(=O)NC3)[nH]1
IC50 (Mitogen-activated protein kinase kinase kinase 19 (MAP3K19, Homo sapiens, UniProt Q56UN5); enzyme activity, inhibitor): 0.0173 µM

CCc1cc(/C(C)=N/OCc2ccc(C3CCCCC3)c(C(F)(F)F)c2)ccc1CN1CC(C(=O)O)C1
IC50 (CYP2E1; enzyme activity, inhibitor; human, liver microsomes; 20 min): > 0.5 µM

O=[N+]([O-])c1ccc(N2CCN(S(=O)(=O)c3ccc(F)cc3)CC2)cc1NCc1ccccn1
IC50 (Kir1 channel protein; ion flux, inhibitor): 0.8 µM

Cn1cc(-c2cc3cc(-c4cc(C(=O)NCc5ccc(C(=O)O)cc5)nn4C)ccc3[nH]2)cn1
IC50 (MMP14; enzyme activity, inhibitor): > 20 µM

Cc1cc(O)cc(C)c1C[C@H](NC(=O)[C@@H]1CCCN1C(=O)[C@H](CCCNC(=N)N)NC(=O)[C@H](CCCNC(=N)N)N(C)C(=O)CNC(=O)[C@@H](CO)NC(=O)CNC(=O)[C@H](Cc1cn(CCNC(=O)[C@H](Cc2ccc(O)cc2)NC(=O)[C@H](CC(C)C)NC(=O)C2OC2C(=O)O)nn1)NC(=O)CN1CCN(CC(=O)O)CCN(CC(=O)O)CCN(CC(=O)O)CC1)C(=O)N[C@H](C(=O)N[C@@H](CC(C)C)C(=O)O)C(C)(C)C (mixture of isomers)
IC50 (Neurotensin receptor type 1 (NTSR1, Homo sapiens, UniProt P30989); ligand displacement, radioligand): 0.087 µM

O=[N+]([O-])c1ccc(N2CCN(S(=O)(=O)c3ccc(F)cc3)CC2)cc1NCc1ccncc1
IC50 (Kir1 channel protein; ion flux, inhibitor): 0.39 µM

COc1ccc(-c2nsc(NC(=O)[C@@H]3C[C@H]3C)c2C)cc1
IC50 (Metabotropic glutamate receptor 8 (GRM8, Homo sapiens, UniProt O00222); calcium signal, antagonist): > 12.5 µM

O=C(O)CC(=O)C(=O)O
IC50 (L-lactate dehydrogenase B chain (LDHB, Homo sapiens, UniProt P07195); enzyme activity, inhibitor): 1020 µM

O=C(Nc1cccnc1)N1CCC(Cc2cccc(Oc3ccc(C(F)(F)F)cn3)c2)CC1
IC50 (Arylacetamide deacetylase (Homo sapiens, UniProt P22760); enzyme activity, inhibitor): > 10 µM

COc1ccc(CNc2c(CO)cnc3c(C4CC4)cc(C#N)cc23)cn1
IC50 (Dual 3',5'-cyclic-AMP and -GMP phosphodiesterase 11A (PDE11A, Homo sapiens, UniProt Q9HCR9); enzyme activity, inhibitor): > 10 µM

CC1=CC(=O)C(C(C)C)=CC1=O
IC50 (CYP2E1; enzyme activity, inhibitor, HPLC): 97 µM

O=[N+]([O-])c1ccc(N2CCN(S(=O)(=O)c3ccc(Cl)cc3)CC2)cc1NCc1ccco1
IC50 (Kir1 channel protein; ion current, inhibitor, patch clamp): 0.0342 µM

O=C(c1cc(O)c(O)c([N+](=O)[O-])c1)c1ccccc1F
IC50 (Catechol O-methyltransferase (COMT, Sus scrofa, UniProt Q99028); enzyme activity, inhibitor): 0.028 µM

N#Cc1ccc(N2CCN(S(=O)(=O)c3ccc(F)cc3)CC2)cc1NCc1ccncc1
IC50 (Kir1 channel protein; ion current, inhibitor, patch clamp): 0.0276 µM

CC(C)(C)c1cc(Cc2cc(C(C)(C)C)c(O)c(C(C)(C)C)c2)cc(C(C)(C)C)c1O
IC50 (Sarcoplasmic/endoplasmic reticulum calcium ATPase 1 (ATP2A1, Oryctolagus cuniculus, UniProt P04191); ATPase activity, inhibitor, absorbance; pH 7.3): 17 µM

N#Cc1ccc(N2CCN(S(=O)(=O)c3ccc(Cl)cc3)CC2)cc1NCc1ccncc1
IC50 (Kir1 channel protein; ion current, inhibitor, patch clamp): 0.039 µM

Cc1noc(-c2cc3cc(-c4cc(C(=O)NCc5ccc(C(=O)O)cc5)nn4C)ccc3[nH]2)n1
IC50 (MMP14; enzyme activity, inhibitor): > 20 µM

O=S(=O)(c1ccc(Cl)cc1)N1CCN(c2cccc(NCc3ccncc3)c2)CC1
IC50 (Kir1 channel protein; ion flux, inhibitor): 4 to 9 µM

Cc1noc(-c2cc3cc(-c4nc(C(=O)NCC5CCOCC5)[nH]c4C)ccc3[nH]2)n1
IC50 (MMP14; enzyme activity, inhibitor): > 20 µM

O=S(=O)(c1ccc(Cl)cc1)N1CCN(c2ccnc(NCc3ccncc3)c2)CC1
IC50 (Kir1 channel protein; ion flux, inhibitor): 4 to 9 µM

Cc1noc(-c2cc3cc(-c4nc(C(=O)NCc5cccnc5)[nH]c4C)ccc3[nH]2)n1
IC50 (MMP14; enzyme activity, inhibitor): > 20 µM

COc1ccc2c(Oc3ccc4c(C(=O)Nc5ccccc5N)cccc4c3)ccnc2c1
IC50 (RAC-beta serine/threonine-protein kinase (AKT2, Homo sapiens, UniProt P31751); enzyme activity, inhibitor): > 0.5 µM

CCS(=O)(=O)N1CCN(c2ccc([N+](=O)[O-])c(NCc3cccnc3)c2)CC1
IC50 (Kir1 channel protein; ion flux, inhibitor): 21 µM
